Results collected from several papers.
Compare with care: the assays were run in different laboratories.
Observed: microbial growth

For `O=C1NN=C(N=Cc2ccc(O)cc2O)C1=NNn1c(-c2ccccc2)nc2ccccc2c1=O`, the MIC was 53.5 µM (Vibrio cholerae; broth dilution; 24 h).
The MIC of `CC1=CC(=O)[C@H]2O[C@]1(C)O[C@H]([C@H](C)/C=C(C)/C=C/C(O)=C1/C(=O)CNC1=O)[C@H]2C` is reported as 6.25 µM (Bacillus anthracis; 34F2).
With `CCCCCCCCCCCC(=O)C(F)(F)P(=O)(O)O` the MIC was 200 µg/mL (Bacillus anthracis; STERNE34F2).
`CNC(=O)[C@@H](C)[C@H]1C(=O)/C(=C(O)/C=C/C(C)=C/[C@@H](C)[C@H]2O[C@@]3(C)O[C@H](C=C[C@@]34CO4)[C@@H]2C)C(=O)N1[C@@H]1CC[C@H](O)[C@H](C)O1` gave an MIC of greater than 100 µM (Bacillus anthracis; 34F2).
`CN[C@@H]1[C@H](O)[C@H](NC)[C@H]2O[C@@]3(O)C(=O)C[C@@H](C)O[C@H]3O[C@@H]2[C@H]1O` gave an MIC of 25 µg/mL (Streptococcus pyogenes; broth dilution; ATCC700294).
The MIC of `CC(/C=C/C(O)=C1/C(=O)CNC1=O)=C\[C@@H](C)[C@H]1O[C@@]2(C)O[C@H](C(=O)[C@@H]3O[C@@]32C)[C@@H]1C` is reported as 12.5 µM (Bacillus anthracis; 34F2).
`CCCCCCCC(=O)NP(=O)(O)O` has an MIC of greater than 200 µg/mL (Bacillus anthracis; STERNE34F2).
With `CC1=NN(CNc2ccccc2[N+](=O)[O-])C(=O)C1=NNn1c(-c2ccccc2)nc2ccccc2c1=O` the MIC was 50.4 µM (Vibrio cholerae; broth dilution; 24 h).
`O=C(CCCCCCCCCCOc1ccccc1)CP(=O)(O)O` has an MIC of greater than 200 µg/mL (Bacillus anthracis; STERNE34F2).
`CC1=NN(CNC(=O)c2ccccn2)C(=O)C1=NNn1c(-c2ccccc2)nc2ccccc2c1=O` gave an MIC of 52 µM (Vibrio cholerae; broth dilution; 24 h).
The MIC of `CC1=CC[C@H]2O[C@]1(C)O[C@H]([C@H](C)/C=C(C)/C=C/C(O)=C1/C(=O)CNC1=O)[C@H]2C` is reported as 3.13 µM (Bacillus anthracis; 34F2).
`CCCCCC/C=C\CCCCCCCCCC(=O)NP(=O)(O)O` gave an MIC of 100 µg/mL (Bacillus anthracis; STERNE34F2).
`CC(=O)NCN1N=C(C)C(=NNn2c(-c3ccccc3)nc3ccccc3c2=O)C1=O` has an MIC of 59.9 µM (Vibrio cholerae; broth dilution; 24 h).
